Assay results reported in ChEMBL document CHEMBL1649574, “Prevalence and characterization of heterogeneous vancomycin-intermediate Staphylococcus aureus isolates from 14 cities in China” (2009).
Values after ≈ are worked out from the molar mass of the structure shown.

Legend:
Assay type in all cases: functional
[1] = system: Staphylococcus aureus; experiment: Antimicrobial activity against SCCmec type II vancomycin-intermediate Staphylococcus aureus isolate 4sy32 by agar dilution method
Outline: (§1)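 Agar-dilution MICs were measured on a subset of 200 blood MRSA isolates from China. Agents: oxacillin, rifampin, gentamicin, levofloxacin, erythromycin, vancomycin, teicoplanin, tigecycline, ceftobiprole and linezolid. Phenotype came from the PAP-AUC ratio of each isolate to S. aureus Mu3 (VSSA <0.9; hVISA 0.9 to 1.3; VISA ≥1.3), read on BHI agar with 0 to 8.0 mg/liter vancomycin after 48 h at 35°C.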

[2] = system: Staphylococcus aureus; experiment: Antimicrobial activity against SCCmec type II vancomycin-intermediate Staphylococcus aureus isolate 4sy39 by agar dilution method; outline: as §1
[3] = system: Staphylococcus aureus; experiment: Antimicrobial activity against SCCmec type III vancomycin-intermediate Staphylococcus aureus isolate 5zjsau3 by agar dilution method; outline: as §1
[4] = system: Staphylococcus aureus; experiment: Antimicrobial activity against SCCmec type II vancomycin-intermediate Staphylococcus aureus isolate sh06024 by agar dilution method; outline: as §1
[5] = system: Staphylococcus aureus; experiment: Antimicrobial activity against SCCmec type III vancomycin-intermediate Staphylococcus aureus isolate gz06040 by agar dilution method; outline: as §1
[6] = system: Staphylococcus aureus; experiment: Antimicrobial activity against SCCmec type III vancomycin-intermediate Staphylococcus aureus isolate gz06051 by agar dilution method; outline: as §1
[7] = system: Staphylococcus aureus; experiment: Antimicrobial activity against SCCmec type II vancomycin-intermediate Staphylococcus aureus isolate 6zjsau7 by agar dilution method; outline: as §1
[8] = system: Staphylococcus aureus; experiment: Antimicrobial activity against SCCmec type III vancomycin-intermediate Staphylococcus aureus isolate bd4768 by agar dilution method; outline: as §1
[9] = system: Staphylococcus aureus; experiment: Antimicrobial activity against SCCmec type II vancomycin-intermediate Staphylococcus aureus isolate b2k4781 by agar dilution method; outline: as §1
[10] = system: Staphylococcus aureus; experiment: Antimicrobial activity against SCCmec type III vancomycin-intermediate Staphylococcus aureus isolate b3k2345 by agar dilution method; outline: as §1
[11] = system: Staphylococcus aureus; experiment: Antimicrobial activity against SCCmec type III vancomycin-intermediate Staphylococcus aureus isolate b2k3421 by agar dilution method; outline: as §1
[12] = system: Staphylococcus aureus; experiment: Antimicrobial activity against SCCmec type III vancomycin-intermediate Staphylococcus aureus isolate b3k5923 by agar dilution method; outline: as §1
[13] = system: Staphylococcus aureus; experiment: Antimicrobial activity against SCCmec type III vancomycin-intermediate Staphylococcus aureus isolate b4k6307 by agar dilution method; outline: as §1
[14] = system: Staphylococcus aureus; experiment: Antimicrobial activity against SCCmec type III vancomycin-intermediate Staphylococcus aureus isolate b5k3529 by agar dilution method; outline: as §1
[15] = system: Staphylococcus aureus; experiment: Antimicrobial activity against SCCmec type III vancomycin-intermediate Staphylococcus aureus isolate b5k3578 by agar dilution method; outline: as §1
[16] = system: Staphylococcus aureus; experiment: Antimicrobial activity against SCCmec type III vancomycin-intermediate Staphylococcus aureus isolate b6k1642 by agar dilution method; outline: as §1
[17] = system: Staphylococcus aureus; experiment: Antimicrobial activity against SCCmec type III vancomycin-intermediate Staphylococcus aureus isolate b6k7974 by agar dilution method; outline: as §1
[18] = system: Staphylococcus aureus; experiment: Antimicrobial activity against SCCmec type IV vancomycin-intermediate Staphylococcus aureus isolate 06b41 by agar dilution method; outline: as §1
[19] = system: Staphylococcus aureus; experiment: Antimicrobial activity against SCCmec type III vancomycin-intermediate Staphylococcus aureus isolate 13b16 by agar dilution method; outline: as §1
[20] = system: Staphylococcus aureus; experiment: Antimicrobial activity against SCCmec type III vancomycin-intermediate Staphylococcus aureus isolate 11b091 by agar dilution method; outline: as §1
[21] = system: Staphylococcus aureus; experiment: Antimicrobial activity against SCCmec type II vancomycin-intermediate Staphylococcus aureus isolate 07b63 by agar dilution method; outline: as §1
[22] = system: Staphylococcus aureus; experiment: Antimicrobial activity against SCCmec type III vancomycin-intermediate Staphylococcus aureus isolate 15b52 by agar dilution method; outline: as §1
[23] = system: Staphylococcus aureus; experiment: Antimicrobial activity against SCCmec type III vancomycin-intermediate Staphylococcus aureus isolate zj07028 by agar dilution method; outline: as §1
[24] = system: Staphylococcus aureus; experiment: Antimicrobial activity against SCCmec type III vancomycin-intermediate Staphylococcus aureus isolate sh07043 by agar dilution method; outline: as §1
[25] = system: Staphylococcus aureus; experiment: Antimicrobial activity against SCCmec type III vancomycin-intermediate Staphylococcus aureus isolate xa07029 by agar dilution method; outline: as §1
[26] = system: Staphylococcus aureus; experiment: Antimicrobial activity against SCCmec type III vancomycin-intermediate Staphylococcus aureus isolate gz07030 by agar dilution method; outline: as §1
[27] = system: Staphylococcus aureus; experiment: Antimicrobial activity against SCCmec type III vancomycin-intermediate Staphylococcus aureus isolate gs07022 by agar dilution method; outline: as §1

Compound	MIC [1]	MIC [2]	MIC [3]	MIC [4]	MIC [5]	MIC [6]	MIC [7]	MIC [8]	MIC [9]	MIC [10]	MIC [11]	MIC [12]	MIC [13]	MIC [14]	MIC [15]	MIC [16]	MIC [17]	MIC [18]	MIC [19]	MIC [20]	further results
Cc1onc(-c2ccccc2)c1C(=O)N[C@@H]1C(=O)N2[C@@H]1SC(C)(C)[C@@H]2C(=O)O [OXACILLIN]	256 µg/mL (≈ 638 µM)	256 µg/mL (≈ 638 µM)	> 64 µg/mL	> 64 µg/mL	32 µg/mL (≈ 79.7 µM)	> 64 µg/mL	> 64 µg/mL	> 64 µg/mL	> 64 µg/mL	> 64 µg/mL	> 64 µg/mL	> 64 µg/mL	> 64 µg/mL	> 64 µg/mL	> 64 µg/mL	> 64 µg/mL	> 64 µg/mL	8 µg/mL (≈ 19.9 µM)	> 64 µg/mL	> 64 µg/mL	MIC [21]: > 64 µg/mL; MIC [22]: > 64 µg/mL; MIC [23]: > 64 µg/mL; MIC [24]: > 64 µg/mL; MIC [25]: > 64 µg/mL; MIC [26]: > 64 µg/mL; MIC [27]: 8 µg/mL (≈ 19.9 µM)
GENTAMICIN	64 µg/mL	64 µg/mL	> 256 µg/mL	256 µg/mL	256 µg/mL	128 µg/mL	256 µg/mL	256 µg/mL	> 256 µg/mL	128 µg/mL	128 µg/mL	128 µg/mL	128 µg/mL	> 256 µg/mL	> 256 µg/mL	> 256 µg/mL	256 µg/mL	0.25 µg/mL	256 µg/mL	256 µg/mL	MIC [21]: 64 µg/mL; MIC [22]: 256 µg/mL; MIC [23]: > 256 µg/mL; MIC [24]: 128 µg/mL; MIC [25]: 128 µg/mL; MIC [26]: > 256 µg/mL; MIC [27]: 8 µg/mL
CC[C@H]1OC(=O)[C@H](C)[C@@H](O[C@H]2C[C@@](C)(OC)[C@@H](O)[C@H](C)O2)[C@H](C)[C@@H](O[C@@H]2O[C@H](C)C[C@H](N(C)C)[C@H]2O)[C@](C)(O)C[C@@H](C)C(=O)[C@H](C)[C@@H](O)[C@]1(C)O [ERYTHROMYCIN]	1 µg/mL (≈ 1.36 µM)	256 µg/mL (≈ 349 µM)	> 256 µg/mL	> 256 µg/mL	> 256 µg/mL	0.25 µg/mL (≈ 0.341 µM)	> 256 µg/mL	> 256 µg/mL	> 256 µg/mL	> 256 µg/mL	> 256 µg/mL	> 256 µg/mL	> 256 µg/mL	> 256 µg/mL	2 µg/mL (≈ 2.73 µM)	> 256 µg/mL	> 256 µg/mL	128 µg/mL (≈ 174 µM)	> 256 µg/mL	> 256 µg/mL	MIC [21]: > 256 µg/mL; MIC [22]: 256 µg/mL (≈ 349 µM); MIC [23]: > 256 µg/mL; MIC [24]: > 256 µg/mL; MIC [25]: > 256 µg/mL; MIC [26]: > 256 µg/mL; MIC [27]: > 256 µg/mL
